# ChEMBL document CHEMBL2380248, “Matrix metalloproteinase inhibitors based on the 3-mercaptopyrrolidine core” (J Med Chem, 2013)
# Activity calls are given as the source filed them. No cut-off for these calls is given here.
# Columns and labels:
# [1] = target: 72 kDa type IV collagenase (Homo sapiens, UniProt P08253); experiment: Inhibition of MMP-2 (unknown origin) using Mca-PLGLDpa-AR-NH2 as substrate preincubated for 30 mins by fluorescence assay; conditions: read-out: Ki(app)
# How it was run: (§1)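 Fluorogenic assay at 25°C in 50 mM HEPES pH 7.5, 10 mM CaCl2, 200 mM NaCl, 0.01% Brij-35, 5 μM TCEP. Inhibitor in DMSO preincubated 30 min with enzyme (0.2–7 nM), then started with Mca-PLGLDpa-AR-NH2 (4 μL of […] in 50% DMSO); product release followed at λex 328/λem 393 nm.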
# Matrilysin = target: T1, Matrilysin (Homo sapiens, UniProt P09237); experiment: Inhibition of MMP-7 (unknown origin) using Mca-PLGLDpa-AR-NH2 as substrate preincubated for 30 mins by fluorescence assay; conditions: read-out: Ki(app); how it was run: as §1
# T1 sequence (P09237 whole entry): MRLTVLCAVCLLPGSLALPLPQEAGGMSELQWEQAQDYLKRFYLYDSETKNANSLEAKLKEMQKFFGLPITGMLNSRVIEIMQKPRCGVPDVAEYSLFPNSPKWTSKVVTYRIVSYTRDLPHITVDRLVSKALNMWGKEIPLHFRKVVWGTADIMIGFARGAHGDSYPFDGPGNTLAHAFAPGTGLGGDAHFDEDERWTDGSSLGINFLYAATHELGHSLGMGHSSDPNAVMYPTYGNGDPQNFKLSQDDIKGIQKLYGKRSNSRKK
# [2] = target: Matrix metalloproteinase-14 (Homo sapiens, UniProt P50281); experiment: Inhibition of MMP-14 (unknown origin) using Mca-PLGLDpa-AR-NH2 as substrate preincubated for 30 mins by fluorescence assay; conditions: read-out: Ki(app); how it was run: as §1
# Stromelysin-1 = Stromelysin-1 (Homo sapiens, UniProt P08254); experiment: Inhibition of MMP-3 (unknown origin) using Mca-PLGLDpa-AR-NH2 as substrate preincubated for 30 mins by fluorescence assay; conditions: read-out: Ki(app); how it was run: as §1
# Stromelysin-1, sequence (P08254 whole entry): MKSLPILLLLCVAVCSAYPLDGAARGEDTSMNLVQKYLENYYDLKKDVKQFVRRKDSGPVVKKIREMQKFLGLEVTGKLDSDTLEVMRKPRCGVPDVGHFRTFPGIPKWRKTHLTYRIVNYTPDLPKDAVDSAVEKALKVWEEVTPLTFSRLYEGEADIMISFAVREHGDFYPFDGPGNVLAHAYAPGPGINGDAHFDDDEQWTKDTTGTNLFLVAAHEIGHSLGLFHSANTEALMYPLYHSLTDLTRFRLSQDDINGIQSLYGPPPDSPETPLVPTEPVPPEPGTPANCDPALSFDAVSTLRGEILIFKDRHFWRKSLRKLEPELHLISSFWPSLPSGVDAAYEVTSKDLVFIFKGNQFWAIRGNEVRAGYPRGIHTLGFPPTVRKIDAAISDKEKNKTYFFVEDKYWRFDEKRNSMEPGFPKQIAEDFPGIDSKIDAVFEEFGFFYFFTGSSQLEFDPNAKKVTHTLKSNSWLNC
# Interstitial collagenase = target: T2, Interstitial collagenase (Homo sapiens, UniProt P03956); experiment: Inhibition of MMP-1 (unknown origin) using Mca-PLGLDpa-AR-NH2 as substrate preincubated for 30 mins by fluorescence assay; conditions: read-out: Ki(app); how it was run: as §1
# T2 sequence (P03956 whole entry): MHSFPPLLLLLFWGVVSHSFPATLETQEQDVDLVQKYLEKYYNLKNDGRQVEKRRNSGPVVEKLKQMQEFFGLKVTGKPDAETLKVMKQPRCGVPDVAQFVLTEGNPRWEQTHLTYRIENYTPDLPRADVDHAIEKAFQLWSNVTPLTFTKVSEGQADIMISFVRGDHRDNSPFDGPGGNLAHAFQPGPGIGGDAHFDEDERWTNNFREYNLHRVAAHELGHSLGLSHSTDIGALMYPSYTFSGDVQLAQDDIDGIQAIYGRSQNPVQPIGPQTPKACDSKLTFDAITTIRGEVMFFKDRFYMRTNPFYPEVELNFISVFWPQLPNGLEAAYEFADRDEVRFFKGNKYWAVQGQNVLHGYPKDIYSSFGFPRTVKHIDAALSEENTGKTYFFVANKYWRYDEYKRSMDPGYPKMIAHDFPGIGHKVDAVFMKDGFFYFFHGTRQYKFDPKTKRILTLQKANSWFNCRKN
# [3] = target: T3, Matrix metalloproteinase-9 (Homo sapiens, UniProt P14780); experiment: Inhibition of MMP-9 (unknown origin) using Mca-PLGLDpa-AR-NH2 as substrate preincubated for 30 mins by fluorescence assay; conditions: read-out: Ki(app); how it was run: as §1
# T3 sequence (P14780 whole entry): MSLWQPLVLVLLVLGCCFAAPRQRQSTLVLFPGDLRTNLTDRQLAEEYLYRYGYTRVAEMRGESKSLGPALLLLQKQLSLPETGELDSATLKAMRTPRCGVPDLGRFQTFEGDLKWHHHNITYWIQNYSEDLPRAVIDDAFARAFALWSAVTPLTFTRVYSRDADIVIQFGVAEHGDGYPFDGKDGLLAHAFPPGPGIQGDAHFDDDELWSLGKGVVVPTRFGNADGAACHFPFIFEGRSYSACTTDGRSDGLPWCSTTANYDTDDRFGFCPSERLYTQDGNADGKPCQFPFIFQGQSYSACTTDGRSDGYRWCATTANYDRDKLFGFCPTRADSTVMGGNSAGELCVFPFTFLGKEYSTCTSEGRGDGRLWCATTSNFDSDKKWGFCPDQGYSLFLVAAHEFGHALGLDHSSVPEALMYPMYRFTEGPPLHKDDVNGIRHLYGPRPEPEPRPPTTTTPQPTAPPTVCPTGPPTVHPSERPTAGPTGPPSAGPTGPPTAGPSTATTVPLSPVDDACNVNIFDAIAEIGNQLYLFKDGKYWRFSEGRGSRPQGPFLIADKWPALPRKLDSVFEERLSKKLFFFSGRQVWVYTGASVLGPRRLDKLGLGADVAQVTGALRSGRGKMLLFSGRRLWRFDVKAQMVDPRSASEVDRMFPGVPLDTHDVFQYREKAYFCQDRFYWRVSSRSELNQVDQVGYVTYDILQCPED
# Collagenase 3 = Collagenase 3 (Homo sapiens, UniProt P45452); experiment: Inhibition of MMP-13 (unknown origin) using Mca-PLGLDpa-AR-NH2 as substrate preincubated for 30 mins by fluorescence assay; conditions: read-out: Ki(app); how it was run: as §1
# [4] = Cytotoxicity against human MSC assessed as cell killing up to 100 uM after 24 hrs by trypan blue staining-based hemocytometric analysis relative to control
# How it was run: (§2)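 Low-passage hMSCs grown in αMEM with L-glutamine, penicillin, streptomycin, 20% FBS at 37°C, 5% CO2; fed every three days to 75% confluency, then given fresh media with inhibitor (log panel 1 μM to 100 μM, constant final DMSO) for 24 h. Cells washed with PBS, trypsinized, pelleted, Trypan Blue counted by hemocytometer; normalized to control, triplicate, mean ± SEM; >20% killing deemed cytotoxic.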
# [5] = Stability of the compound in alpha-modified minimum essential medium at 10000 x IC50 up to 72 hrs in presence of fetal bovine serum; assay type: ADME; conditions: cattle
# How it was run: (§3)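 Aliquots then incubated 30 min with MMP-9 (final ~1 nM) in HEPES buffer before substrate addition; relative rates (νi/νo) taken in triplicate and plotted versus time; mean ± SEM.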
# [6] = target: T3, Matrix metalloproteinase-9; experiment: Inhibition of MMP-9 (unknown origin) at 10000 x IC50 incubated up to 72 hrs prior to enzyme addition measured after 30 mins in presence of 20% fetal bovine serum; how it was run: as §3
# [7] = Cytotoxicity against human MSC assessed as reduction in cell number at 100 uM after 24 hrs by trypan blue staining-based hemocytometric analysis relative to control; set-up: scale not given: the % may be the effect or the level left; how it was run: as §2
# 72 kDa type IV collagenase, sequence (P08253 whole entry): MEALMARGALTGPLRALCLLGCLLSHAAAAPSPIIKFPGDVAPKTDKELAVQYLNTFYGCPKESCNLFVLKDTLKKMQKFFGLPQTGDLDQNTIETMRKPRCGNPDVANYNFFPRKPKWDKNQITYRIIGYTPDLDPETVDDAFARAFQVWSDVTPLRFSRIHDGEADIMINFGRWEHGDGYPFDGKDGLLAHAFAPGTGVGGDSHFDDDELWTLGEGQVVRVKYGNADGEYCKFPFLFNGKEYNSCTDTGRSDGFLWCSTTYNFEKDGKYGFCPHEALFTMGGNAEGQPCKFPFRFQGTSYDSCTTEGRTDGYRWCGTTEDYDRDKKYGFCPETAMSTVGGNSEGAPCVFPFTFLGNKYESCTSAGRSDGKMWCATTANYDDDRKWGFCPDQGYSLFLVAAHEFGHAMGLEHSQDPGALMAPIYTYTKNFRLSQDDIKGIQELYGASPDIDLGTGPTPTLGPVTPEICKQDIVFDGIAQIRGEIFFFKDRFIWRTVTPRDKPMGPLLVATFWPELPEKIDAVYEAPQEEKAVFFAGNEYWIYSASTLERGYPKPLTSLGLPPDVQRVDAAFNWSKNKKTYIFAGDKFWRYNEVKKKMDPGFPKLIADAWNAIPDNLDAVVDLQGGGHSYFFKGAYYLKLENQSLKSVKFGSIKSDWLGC
SMILES,Ki [1],Ki (Matrilysin),Ki [2],Ki (Stromelysin-1),Ki (Interstitial collagenase),Ki [3],Ki (Collagenase 3),Activity [4],Stability [5],inhibition [6],Activity [7]
CNC(=O)[C@H](Cc1ccccc1)NC(=O)[C@@H](CC(C)C)S[C@H]1CN(C(=O)CCCCCN2C(=O)c3ccccc3C2=O)C[C@H]1S (mixture of isomers),1.7 nM,11 nM,7 nM,1.9 nM,52 nM,0.98 nM,,,,,
O=S(=O)(N[C@H]1CCC[C@@H]1S)c1ccc(Oc2ccccc2)cc1,4.6 nM,> 100000 nM,31 nM,> 200000 nM,2100 nM,38 nM,17 nM,,,,
O=S(=O)(N[C@@H]1CNC[C@H]1S)c1ccc(Oc2ccccc2)cc1,,4100 nM,,,6300 nM,,,,,,
NC(=O)N1C[C@H](NS(=O)(=O)c2ccc(Oc3ccccc3)cc2)[C@@H](S)C1 (racemic),,> 25000 nM,,,,,,<= 20%,Stable,,
O=S(=O)(N[C@@H]1CCC[C@@H]1S)c1ccc(Oc2ccccc2)cc1 (racemic),810 nM,> 20000 nM,410 nM,,> 100000 nM,970 nM,200 nM,,,,
CNC(=O)[C@H](Cc1ccccc1)NC(=O)[C@@H](CC(C)C)S[C@H]1CN(C(C)=O)C[C@H]1S (mixture of isomers),14 nM,91 nM,6.2 nM,990 nM,99 nM,5.7 nM,,,,,
O=S(=O)(N[C@H]1CCC[C@@H]1S)c1ccc(Oc2ccccc2)cc1 (racemic) [listing 1 of 2 here],,,,,,,,,,Active,
O=C(NCCN1C(=O)c2ccccc2C1=O)N1C[C@H](NS(=O)(=O)c2ccc(Oc3ccccc3)cc2)[C@@H](S)C1 (racemic),,> 12000 nM,,,,,,<= 20%,,,
O=S(=O)(N[C@H]1CCC[C@@H]1S)c1ccccc1 (racemic),7200 nM,> 50000 nM,3000 nM,> 200000 nM,> 20000 nM,9600 nM,3400 nM,,,,
NCCCCCC(=O)N1C[C@H](NS(=O)(=O)c2ccc(Oc3ccccc3)cc2)[C@@H](O)C1 (racemic),7000 nM,> 100000 nM,85000 nM,> 100000 nM,> 50000 nM,30000 nM,> 200000 nM,,,,
O=S(=O)(N[C@@H]1CCC[C@@H]1S)c1ccc(Oc2ccccc2)cc1,25000 nM,> 200000 nM,25000 nM,> 200000 nM,> 200000 nM,> 1600 nM,> 100000 nM,,,,
O=S(=O)(N[C@H]1CNC[C@@H]1S)c1ccc(Oc2ccccc2)cc1,,> 200000 nM,,,50000 nM,,,,,,
CNC(=O)[C@H](Cc1ccccc1)NC(=O)[C@@H](CC(C)C)S[C@H]1CN(C(=O)CN2C(=O)c3ccccc3C2=O)C[C@H]1S (mixture of isomers),17 nM,50 nM,70 nM,300 nM,110 nM,4.9 nM,,,,,
O=S(=O)(N[C@H]1CNC[C@@H]1S)c1ccc(Oc2ccccc2)cc1 (racemic),,> 25000 nM,,,25000 nM,,,,,,
O=S(=O)(N[C@H]1CCC[C@@H]1O)c1ccc(Oc2ccccc2)cc1 (racemic),50000 nM,> 200000 nM,> 200000 nM,> 200000 nM,> 200000 nM,200000 nM,100000 nM,,,,
CNC(=O)[C@H](Cc1ccccc1)NC(=O)[C@@H](CC(C)C)S[C@H]1CNC[C@H]1S (mixture of isomers),200 nM,230 nM,310 nM,4100 nM,260 nM,5.3 nM,,,,,
CC(=O)NCCCCCC(=O)N1C[C@H](NS(=O)(=O)c2ccc(Oc3ccccc3)cc2)[C@@H](S)C1 (racemic),,,,,> 6000 nM,,,<= 20%,Stable,,
O=S(=O)(N[C@H]1CCC[C@@H]1S)c1ccc(-c2ccccc2)cc1 (racemic),240 nM,,1200 nM,10000 nM,10000 nM,630 nM,230 nM,,,,
O=S(=O)(N[C@H]1CCC[C@H]1S)c1ccc(Oc2ccccc2)cc1,430 nM,> 100000 nM,68 nM,,,280 nM,160 nM,,,,
CNC(=O)[C@H](Cc1ccccc1)NC(=O)[C@@H](CC(C)C)S[C@H]1CN(C(=O)CCCN2C(=O)c3ccccc3C2=O)C[C@H]1S (mixture of isomers),8.5 nM,12 nM,6 nM,31 nM,75 nM,3.9 nM,,,,,
Cl.NCCCCCC(=O)N1C[C@H](NS(=O)(=O)c2ccc(Oc3ccccc3)cc2)[C@@H](S)C1 (racemic),3.1 nM,,6.6 nM,,> 3000 nM,3.6 nM,,<= 20%,Stable,Active,
CN([C@H]1CN(C(N)=O)C[C@@H]1S)S(=O)(=O)c1ccc(Oc2ccccc2)cc1 (racemic),,> 25000 nM,,,,1.1 nM,,,,,
O=S(=O)(N[C@H]1CCC[C@@H]1S)c1ccc(Oc2ccccc2)cc1 (racemic) [listing 2 of 2 here],18 nM,> 20000 nM,18 nM,,3400 nM,25 nM,15 nM,<= 20%,Stable,,40%
O=S(=O)(N[C@@H]1CCC[C@H]1S)c1ccc(Oc2ccccc2)cc1,67 nM,36000 nM,10 nM,> 100000 nM,,42 nM,10 nM,,,,
O=C(N[C@H]1CCC[C@@H]1S)c1ccc(Oc2ccccc2)cc1 (racemic),5700 nM,5700 nM,> 25000 nM,> 200000 nM,> 200000 nM,4300 nM,28000 nM,,,,
